Assay results taken from ChEMBL document CHEMBL3045116, “Synthesis and biological evaluation of 2-(5-substituted-1-((diethylamino)methyl)-2-oxoindolin-3-ylidene)-N-substituted-hydrazinecarbothioamides” (Med Chem Res, 2013).

What was measured:
[1] = tested on: Vesicular stomatitis virus; experiment: Antiviral activity against Vesicular stomatitis virus infected human HEL cells assessed as reduction of virus-induced cytopathic effect after 3 days by colorimetric formazan-based MTS assay; assay type: functional, organism-based; details: 72 h
Procedure, shortened: (§1)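 Confluent cell monolayers were infected with 100 CCID50 of virus, and serial dilutions of compound were added at the time of infection.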

[2] = tested on: Human alphaherpesvirus 1; experiment: Antiviral activity against Human herpesvirus 1 strain KOS infected human HEL cells assessed as reduction of virus-induced cytopathic effect after 3 days by colorimetric formazan-based MTS assay; assay type: functional, organism-based; details: Human alphaherpesvirus 1, KOS, 72 h; procedure, shortened: as §1
[3] = tested on: Human alphaherpesvirus 1; experiment: Antiviral activity against acyclovir-resistant thymidine kinase negative Human herpesvirus 1 strain KOS infected human HEL cells assessed as reduction of virus-induced cytopathic effect after 3 days by colorimetric formazan-based MTS assay; assay type: functional, organism-based; details: Human alphaherpesvirus 1, KOS, 72 h; procedure, shortened: as §1
[4] = Cytotoxicity against Homo sapiens (human) HEL cells assessed as change in cellular morphology; assay type: cell-based
[5] = tested on: Human alphaherpesvirus 2; experiment: Antiviral activity against Human herpesvirus 2 strain G infected human HEL cells assessed as reduction of virus-induced cytopathic effect after 3 days by colorimetric formazan-based MTS assay; assay type: functional, organism-based; details: Human alphaherpesvirus 2, strain G, 72 h; procedure, shortened: as §1
[6] = tested on: Influenza A virus; experiment: Antiviral activity against Unidentified Influenza A virus (H1N1) infected MDCK cells assessed as reduction of virus-induced cytopathic effect after 3 days by colorimetric formazan-based MTS assay; assay type: functional, organism-based; details: 72 h; procedure, shortened: as §1
[7] = tested on: Human respirovirus 3; experiment: Antiviral activity against Human parainfluenza virus 3 infected African green monkey Vero cells assessed as reduction of virus-induced cytopathic effect after 3 days by colorimetric formazan-based MTS assay; assay type: functional, organism-based; details: Human respirovirus 3, Vero, 72 h
Procedure, shortened: (§2)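 Cells grown to confluency in 96-well plates ([…], Vero for lines 9–10) were infected with 100 CCID50 of virus, and serial compound dilutions were added at infection. Plates were incubated at 37 °C for 3 days, until complete CPE appeared in untreated virus controls.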

[8] = tested on: Influenza B virus; experiment: Antiviral activity against Influenza B virus infected in MDCK cells assessed as reduction of virus-induced cytopathic effect after 3 days by colorimetric formazan-based MTS assay; assay type: functional, organism-based; details: 72 h; procedure, shortened: as §1
[9] = tested on: Vesicular stomatitis virus; experiment: Antiviral activity against Vesicular stomatitis virus infected human HeLa cells assessed as reduction of virus-induced cytopathic effect after 3 days by colorimetric formazan-based MTS assay; assay type: functional, organism-based; details: 72 h; procedure, shortened: as §1
[10] = tested on: Respirovirus muris; experiment: Antiviral activity against Sendai virus infected African green monkey Vero cells assessed as reduction of virus-induced cytopathic effect after 3 days by colorimetric formazan-based MTS assay; assay type: functional, organism-based; details: 72 h
[11] = (§3) Cytotoxicity against MDCK cells assessed as change in cellular morphology; assay type: cell-based, Canis lupus familiaris; details: dog, MDCK cells
Procedure, shortened: (§4)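 Uninfected cells were exposed to compound in parallel with the antiviral cultures. The read-out is the minimum cytotoxic concentration that causes a microscopically detectable alteration of normal cell morphology.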

[12] = (§5) Cytotoxicity against Homo sapiens (human) HeLa cells assessed as change in cellular morphology; assay type: cell-based; details: HeLa cells; procedure, shortened: as §4
[13] = tested on: Mammalian orthoreovirus 1; experiment: Antiviral activity against Mammalian orthoreovirus 1 infected African green monkey Vero cells assessed as reduction of virus-induced cytopathic effect after 3 days by colorimetric formazan-based MTS assay; assay type: functional, organism-based; details: Mammalian orthoreovirus 1, Vero, 72 h; procedure, shortened: as §2
[14] = tested on: Coxsackievirus B4; experiment: Antiviral activity against Human coxsackievirus B4 infected African green monkey Vero cells assessed as reduction of virus-induced cytopathic effect after 3 days by colorimetric formazan-based MTS assay; assay type: functional, organism-based; details: Enterovirus B, 72 h; procedure, shortened: as §1
[15] = tested on: Influenza A virus H3N2; experiment: Antiviral activity against Influenza A virus H3N2 infected MDCK cells assessed as reduction of virus-induced cytopathic effect after 3 days by colorimetric formazan-based MTS assay; assay type: functional, organism-based; details: 72 h; procedure, shortened: as §1
[16] = Cytotoxicity against Chlorocebus aethiops (African green monkey) Vero cells assessed as change in cellular morphology; assay type: cell-based; details: chlorocebus sabaeus
[17] = tested on: Coxsackievirus B4; experiment: Antiviral activity against Human coxsackievirus B4 infected human HeLa cells assessed as reduction of virus-induced cytopathic effect after 3 days by colorimetric formazan-based MTS assay; assay type: functional, organism-based; details: Enterovirus B, 72 h; procedure, shortened: as §1
[18] = tested on: Respiratory syncytial virus; experiment: Antiviral activity against Respiratory syncytial virus infected human HeLa cells assessed as reduction of virus-induced cytopathic effect after 3 days by colorimetric formazan-based MTS assay; assay type: functional, organism-based; details: 72 h; procedure, shortened: as §1
[19] = tested on: Punta Toro virus; experiment: Antiviral activity against Punta Toro virus infected in African green monkey Vero cells assessed as reduction of virus-induced cytopathic effect after 3 days by colorimetric formazan-based MTS assay; assay type: functional, organism-based; details: 72 h; procedure, shortened: as §1
[20] = tested on: HeLa; experiment: as §5; assay type: cell-based; details: hela; procedure, shortened: as §4
[21] = tested on: Vaccinia virus; experiment: Antiviral activity against Vaccinia virus infected human HEL cells assessed as reduction of virus-induced cytopathic effect after 3 days by colorimetric formazan-based MTS assay; assay type: functional, organism-based; details: Orthopoxvirus vaccinia, 72 h; procedure, shortened: as §1
[22] = tested on: Felid alphaherpesvirus 1; experiment: Antiviral activity against Felid herpesvirus 1 infected cat CRFK cells assessed as reduction of virus-induced cytopathic effect after 3 days by colorimetric formazan-based MTS assay; assay type: functional, organism-based; details: Felid alphaherpesvirus 1, CRFK, 72 h; procedure, shortened: as §2
[23] = tested on: Feline infectious peritonitis virus; experiment: Antiviral activity against Feline Infectious peritonitis virus infected cat CRFK cells assessed as reduction of virus-induced cytopathic effect after 3 days by colorimetric formazan-based MTS assay; assay type: functional, organism-based; details: Alphacoronavirus 1, CRFK, 72 h; procedure, shortened: as §1
[24] = Cytotoxicity against Felis catus (cat) CRFK cells assessed as change in cellular morphology; assay type: cell-based; details: CRFK cells; procedure, shortened: as §4
[25] = tested on: MDCK; experiment: as §3; assay type: cell-based, Canis lupus familiaris; details: dog, mdck; procedure, shortened: as §4
[26] = tested on: Aspergillus niger; experiment: Antifungal activity against Aspergillus niger assessed as growth inhibition at 50 ug/ml by cup-plate method (reference value: 8 to 10 mm); assay type: functional; details: read-out: DIZ
[27] = tested on: Candida albicans; experiment: Antifungal activity against Candida albicans assessed as growth inhibition at 50 ug/ml by cup-plate method (reference value: 8 to 10 mm); assay type: functional; details: read-out: DIZ
[28] = tested on: Staphylococcus aureus; experiment: Antibacterial activity against Staphylococcus aureus assessed as growth inhibition at 50 ug/ml by cup-plate method (reference value: 8 to 10 mm); assay type: functional; details: read-out: DIZ
[29] = tested on: Salmonella typhi; experiment: Antibacterial activity against Salmonella enterica subsp. enterica serovar Typhi assessed as growth inhibition at 50 ug/ml by cup-plate method (reference value: 8 to 10 mm); assay type: functional; details: read-out: DIZ
[30] = tested on: Bacillus subtilis; experiment: Antibacterial activity against Bacillus subtilis assessed as growth inhibition at 50 ug/ml by cup-plate method (reference value: 8 to 10 mm); assay type: functional; details: read-out: DIZ
[31] = tested on: Escherichia coli; experiment: Antibacterial activity against Escherichia coli assessed as growth inhibition at 50 ug/ml by cup-plate method (reference value: 8 to 10 mm); assay type: functional; details: read-out: DIZ
[32] = tested on: Klebsiella pneumoniae; experiment: Antibacterial activity against Klebsiella pneumoniae assessed as growth inhibition at 50 ug/ml by cup-plate method (reference value: 8 to 10 mm); assay type: functional; details: read-out: DIZ
[33] = tested on: Proteus vulgaris; experiment: Antibacterial activity against Proteus vulgaris assessed as growth inhibition at 50 ug/ml by cup-plate method (reference value: 8 to 10 mm); assay type: functional; details: read-out: DIZ
[34] = tested on: L1210; experiment: Cytotoxicity against Mus musculus (mouse) L1210 cells assessed as growth inhibition after 48 hr by coulter counter analysis; assay type: functional, cell-based; details: L1210, 48 h
Procedure, shortened: (§6)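 Cells in growth medium were allowed to proliferate with variable compound amounts at 37 °C in a humidified CO2 atmosphere. Incubation ran 48 h for L1210, 72 h for CEM and 96 h for HeLa. Cells were then counted with a Coulter counter.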

[35] = tested on: CCRF-CEM; experiment: Cytotoxicity against Homo sapiens (human) CEM cells assessed as growth inhibition after 72 hr by coulter counter analysis; assay type: functional, cell-based; procedure, shortened: as §6

In the case of `Nc1ccn(C[C@@H](CO)OCP(=O)(O)O)c(=O)n1` [CIDOFOVIR], the EC50 [1] is reported as greater than 250 µM, the EC50 [2] is reported as 5 µM and the EC50 [3] is reported as 6 µM. It also gave an MCC [4] greater than 250 µM and an EC50 [5] of 1.5 µM.

For `NC(=O)c1ncn([C@@H]2O[C@H](CO)[C@@H](O)[C@H]2O)n1` [RIBAVIRIN], the EC50 [6] was 11.5 µM, the EC50 [7] was 50 µM and the EC50 [8] was 8.4 µM. The EC50 [9] was 12.1 µM, the EC50 [10] was greater than 250 µM and the MCC [11] was no less than 100 µM. The CC50 [12] was greater than 250 µM, the MCC [12] was greater than 250 µM and the EC50 [13] was greater than 250 µM. The EC50 [14] was greater than 250 µM, the EC50 [15] was 6.8 µM and the MCC [16] was greater than 250 µM. It also gave an EC50 [17] of 28.5 µM and an EC50 [18] of 4.6 µM.

With `Nc1ncnc2c1ncn2C[C@H](O)CO` [(S)-DHPA] the EC50 [19] was greater than 250 µM, the EC50 [9] was greater than 250 µM and the EC50 [10] was greater than 250 µM. It also gave a CC50 [20] greater than 250 µM, an MCC [12] greater than 250 µM and an EC50 [14] greater than 250 µM. The MCC [16] was greater than 250 µM, the EC50 [17] was greater than 250 µM and the EC50 [18] was greater than 250 µM.

In the case of `Nc1nc2c(ncn2COC(CO)CO)c(=O)[nH]1` [GANCICLOVIR], the EC50 [1] is reported as greater than 100 µM, the EC50 [21] is reported as greater than 100 µM and the EC50 [22] is reported as 7.3 µM. It also gave an EC50 [3] of no less than 20 µM, an MCC [4] greater than 100 µM and an EC50 [5] of 0.07 µM. It also gave an EC50 [23] greater than 100 µM and a CC50 [24] greater than 100 µM.

For `NC12CC3CC(CC(C3)C1)C2` [AMANTADINE], the EC50 [6] was 65.5 µM, the EC50 [8] was greater than 500 µM and the MCC [11] was greater than 500 µM. For the same compound, the CC50 [25] was greater than 500 µM and the EC50 [15] was 1.5 µM.

`OC(Cn1cncn1)(Cn1cncn1)c1ccc(F)cc1F` [FLUCONAZOLE] gave a zone of inhibition at 50 µg/mL [26] of 31 mm and a zone of inhibition at 50 µg/mL [27] of 31 mm.

`CC1COc2c(N3CCN(C)CC3)c(F)cc3c(=O)c(C(=O)O)cn1c23` (stereo unspecified) [OFLOXACIN] gave a zone of inhibition at 50 µg/mL [28] of 31 mm, a zone of inhibition at 50 µg/mL [29] of 31 mm and a zone of inhibition at 50 µg/mL [30] of 31 mm. It also gave a zone of inhibition at 50 µg/mL [31] of 31 mm, a zone of inhibition at 50 µg/mL [32] of 31 mm and a zone of inhibition at 50 µg/mL [33] of 31 mm.

`N[C@@H](Cc1ccc(N(CCCl)CCCl)cc1)C(=O)O` gave an IC50 [34] of 3.2 µM and an IC50 [35] of 2.2 µM.
